From ChEMBL document CHEMBL1153772 (J Nat Prod, 2009)
Converted amounts (≈) assume the structure as drawn. The source made the active and inactive calls. The rule behind the calls is not given here.

How the values were obtained:
[1] = Permeability at 50 uM at pH 5 by PAMPA; assay type: ADME; details: read-out: permeability
A549 = test: Cytotoxicity against human A549 cells; assay type: functional, cell-based
Method in brief: (§1)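 IC50 value derived from at least three separate assay runs per sample.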

ASPC1 = test: Cytotoxicity against human AsPC1 cells; assay type: functional, cell-based; method in brief: as §1
BXPC-3 = test: Cytotoxicity against human BxPC3 cells; assay type: functional, cell-based; method in brief: as §1
DLD-1 = test: Cytotoxicity against human DLD1 cells; assay type: functional, cell-based; method in brief: as §1
MIA PaCa-2 = test: Cytotoxicity against human MIAPaCa2 cells; assay type: functional, cell-based; method in brief: as §1
NCI/ADR-RES = test: Cytotoxicity against human NCI/ADR-RES cells; assay type: functional, cell-based; method in brief: as §1
PANC-1 [2] = test: Cytotoxicity against human PANC1 cells; assay type: functional, cell-based; method in brief: as §1
Vero = test: Cytotoxicity against african green monkey Vero cells; assay type: cell-based; details: Chlorocebus sabaeus; method in brief: as §1
PANC-1 [3] = test: Cell cycle arrest in human PANC1 cells assessed as accumulation of cells at G1 phase at <=46.5 after 24 hrs by propidium iodide staining method; assay type: functional, cell-based
Method in brief: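 PANC-1 cells in RPMI 1640 with 10% FBS, HEPES, antibiotics, glutamine, pyruvate and glucose, at 37°C in 5% CO2, exposed to varying compound concentrations for 24 h alongside methanol vehicle and paclitaxel positive controls. Cells then ethanol-fixed and stained with 0.02 mg/mL propidium iodide plus 0.1 mg/mL RNase A. Flow cytometry collected 10,000 events per sample, and DNA histograms were modelled for phase distribution.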

Nucleic Acid = test: Displacement of ethidium bromide from DNA; assay type: nucleic-acid assay
Candida albicans = test: Antifungal activity against Candida albicans 44506 after 24 hrs by broth dilution assay; assay type: functional; details: Candida albicans, 44506, 24 h
Method in brief: (§2)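 Broth microdilution in microtiter format at a seeding density of 10^3/mL. C. albicans was grown in Sabouraud dextrose broth; S. aureus and P. aeruginosa in cation-supplemented Mueller-Hinton broth. Incubated at 37°C, with growth scored after 24 h. MIC taken as the lowest concentration giving complete growth inhibition.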

Staphylococcus aureus = test: […] activity against methicillin resistant Staphylococcus aureus 700787 after 24 hrs by broth dilution assay; assay type: functional; details: Staphylococcus aureus, 700787, 24 h; method in brief: as §2
Pseudomonas aeruginosa = test: […] activity against […] aeruginosa 27853 after 24 hrs by broth dilution assay; assay type: functional; details: Pseudomonas aeruginosa, 27853, 24 h; method in brief: as §2
[4] = Solubility at pH 5; assay type: physicochemical; details: buffer
[5] = Solubility at pH 6.2; assay type: physicochemical; details: buffer
[6] = Solubility at pH 7.4; assay type: physicochemical; details: buffer
HL-60(TB) = test: Cytotoxicity against human HL-60(TB) cells assessed cell growth; assay type: functional; method in brief: as §1
CCRF-CEM = test: Cytotoxicity against human CCRF-CEM cells assessed cell growth; assay type: functional
[7] = Permeability at 50 uM at pH 7.4 by PAMPA; assay type: ADME; details: read-out: permeability
[8] = Protein binding in mouse plasma at 10 uM; assay type: ADME, cell-free; details: read-out: PPB (converted)
[9] = Protein binding in mouse plasma at 1 uM; assay type: ADME, cell-free; details: read-out: PPB (converted)
[10] = Unbound fraction in mouse plasma at 10 uM; assay type: ADME, cell-free
[11] = Unbound fraction in mouse plasma at 1 uM; assay type: ADME, cell-free
[12] = Stability in mouse plasma in presence of PBS at 40 uM after 3 hrs; assay type: ADME, cell-free; details: read-out: Stability
[13] = Stability in mouse plasma assessed as compound remaining at 40 uM after 3 hrs in presence of PBS and inorganic phosphate buffer; assay type: ADME, cell-free; details: read-out: Activity
[14] = Stability in PBS at 40 uM after 3 hrs; assay type: physicochemical; details: read-out: Stability
[15] = Metabolic satbility in human liver microsomes assessed as compound remaining at 1 uM after 60 min in the presence of NADPH; assay type: ADME, Microsome; details: read-out: Stability
[16] = Stability in PBS and inorganic phosphate at 40 uM after 3 hrs; assay type: physicochemical; details: read-out: Stability
[17] = Metabolic satbility in human liver microsomes assessed as compound remaining at 1 uM after 60 min in the absence of NADPH; assay type: ADME, Microsome; details: read-out: Stability
[18] = Metabolic satbility in mouse liver microsomes assessed as compound remaining at 1 uM after 60 min in the presence of NADPH; assay type: ADME, Microsome; details: read-out: Stability
[19] = Metabolic satbility in mouse liver microsomes assessed as compound remaining at 1 uM after 60 min in the absence of NADPH; assay type: ADME, Microsome; details: read-out: Stability
[20] = Metabolic stability in human liver microsomes assessed as compound metabolized at 1 uM in the presence of NADPH; assay type: ADME, Microsome; details: read-out: Activity
[21] = Metabolic stability in mouse liver microsomes assessed as compound metabolized at 1 uM in the presence of NADPH; assay type: ADME, Microsome; details: read-out: Activity
MOLT-4 = test: Cytotoxicity against human MOLT4 cells assessed cell growth; assay type: functional
SR = test: Cytotoxicity against human SR cells assessed cell growth; assay type: functional
EKVX = test: Cytotoxicity against human EKVX cells assessed cell growth; assay type: functional
HOP-62 = test: Cytotoxicity against human HOP62 cells assessed cell growth; assay type: functional
HOP-92 = test: Cytotoxicity against human HOP92 cells assessed cell growth; assay type: functional
Homo sapiens [22] = species: Homo sapiens; test: Protein binding in human plasma at 1 uM; details: read-out: PPB (converted)
[23] = Permeability at 50 uM at pH 6.2 by PAMPA
Homo sapiens [24] = species: Homo sapiens; test: Protein binding in human plasma at 10 uM; details: read-out: PPB (converted)
Homo sapiens [25] = species: Homo sapiens; test: Unbound fraction in human plasma at 1 uM
Homo sapiens [26] = species: Homo sapiens; test: Unbound fraction in human plasma at 10 uM
Homo sapiens [27] = species: Homo sapiens; test: Stability in human plasma in presence of PBS at 40 uM after 3 hrs
Homo sapiens [28] = species: Homo sapiens; test: Stability in human plasma assessed as compound remaining at 40 uM after 3 hrs in presence of PBS and inorganic phosphate buffer

SMILES: CC(=O)N(C)CCc1cc(Br)c(OCCCNc2ncn(C)c3ncnc2-3)c(Br)c1 [APHROCALLISTIN]
- Papp at 50 µM [1]: 33 ×10⁻⁶ cm/s
- IC50 (A549): 15.9 µM
- IC50 (ASPC1): > 100 µM
- IC50 (BXPC-3): 70.9 µM
- IC50 (DLD-1): 7.5 µM
- IC50 (MIA PaCa-2): 26.6 µM
- IC50 (NCI/ADR-RES): 34.3 µM
- IC50 (PANC-1 [2]): 22.8 µM
- IC50 (Vero): 76.1 µM
- Activity (PANC-1 [3]): Active
- Activity (Nucleic Acid): inactive
- MIC (Candida albicans): 250 µg/mL (≈ 463 µM)
- MIC (Staphylococcus aureus): 250 µg/mL (≈ 463 µM)
- MIC (Pseudomonas aeruginosa): > 500 µg/mL
- solubility [4]: > 267 µg/mL
- solubility [5]: > 267 µg/mL
- solubility [6]: > 267 µg/mL
- Activity (HL-60(TB)): 39.94%
- Activity (CCRF-CEM): 80.24%
- Papp at 50 µM [7]: 321 ×10⁻⁶ cm/s
- fraction unbound at 10 µM [8]: 0.309
- fraction unbound at 1 µM [9]: 0.15
- fraction unbound at 10 µM [10]: 0.309
- fraction unbound at 1 µM [11]: 0.15
- remaining at 3 h, 40 µM [12]: 96.3%
- remaining at 3 h, 40 µM [13]: 79.6%
- remaining at 3 h, 40 µM [14]: 99.7%
- remaining at 1 h, 1 µM [15]: 3.08%
- remaining at 3 h, 40 µM [16]: 76.5%
- remaining at 1 h, 1 µM [17]: 118%
- remaining at 1 h, 1 µM [18]: 1.44%
- remaining at 1 h, 1 µM [19]: 103%
- metabolised at 1 µM [20]: 96.9%
- metabolised at 1 µM [21]: 98.6%
- Activity (MOLT-4): 50.93%
- Activity (SR): 10.72%
- Activity (EKVX): 45.38%
- Activity (HOP-62): 71.38%
- Activity (HOP-92): 75.25%
- fraction unbound at 1 µM (Homo sapiens [22]): 0.044
- Papp at 50 µM [23]: 201 ×10⁻⁶ cm/s
- fraction unbound at 10 µM (Homo sapiens [24]): 0.103
- fraction unbound at 1 µM (Homo sapiens [25]): 0.044
- fraction unbound at 10 µM (Homo sapiens [26]): 0.103
- remaining at 3 h, 40 µM (Homo sapiens [27]): 103%
- remaining at 3 h, 40 µM (Homo sapiens [28]): 76.6%
